One test has as its system CNS carcinoma cell. Kind of test: Cytotoxicity against human CNS cancer cells after 48 hrs by SRB assay. The note with it: for CC50: read-out: LC50 (the source's name). It is filed as functional. In a few lines:
(§1)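 NCI-60 screen: single-dose pass at 10^-5 M, then a five-concentration assay from 10^-9 to 10^-4 M (highest 100 μM). Exposure was 48 h under standard NCI protocols. GI50, TGI and LC50 were derived per cell line and averaged by subpanel. Repeated tests are the mean of two experiments.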

The test system of another test is Melanoma cell line. Kind of test: Cytotoxicity against human melanoma cells after 48 hrs by SRB assay. It is filed as functional. To be noted: for CC50: read-out: LC50 (the source's name). In a few lines:
as §1

For the next test, the system named is Leukemia cell. Kind of test: Cytotoxicity against human leukemia cells after 48 hrs by SRB assay. Type of test: functional. The gist of the method: as §1
A further test has as its system NSCLC. Kind of test: Cytotoxicity against human NSCLC cells after 48 hrs by SRB assay. It is filed as functional. In a few lines: as §1
A short description of test [1]: Cytotoxicity against human COLON cells after 48 hrs by SRB assay. Type of test: functional. To be noted: for CC50: read-out: LC50 (the source's name). In a few lines: as §1
Another test has as its system Ovarian carcinoma cell. The test is described as follows: Cytotoxicity against human ovarian cancer cells after 48 hrs by SRB assay. It is filed as functional. The gist of the method:
as §1

The test system of a further test is Renal cancer cell line. Kind of test: Cytotoxicity against human renal cancer cells after 48 hrs by SRB assay. Type of test: functional. The gist of the method:
as §1

In the next test the test system is Prostatic carcinoma cell. The test is described as follows: Cytotoxicity against human prostate cancer cells after 48 hrs by SRB assay. It is filed as functional. The gist of the method:
as §1

For the next test, the system named is Breast carcinoma cell. Kind of test: Cytotoxicity against human breast cancer cells after 48 hrs by SRB assay. It is filed as functional. In a few lines: as §1
A further test has as its target Tubulin (Bos taurus, UniProt Q6B856+Q862L2+Q862F3). The test is described as follows: Inhibition of bovine brain tubulin polymerization after 20 mins by spectrophotometric analysis. The gist of the method: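 Bovine brain tubulin (10 μM) in glutamate buffer preincubated with varying compound levels at 30 °C, then chilled to 0 °C. GTP added to 0.4 mM final, then warmed to 30 °C. Assembly followed by turbidity at 350 nm. IC50 is the concentration halving the extent of assembly after 20 min.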

The target in test [2] is T1, Tubulin (Bos taurus) (UniProt Q6B856+Q862L2+Q862F3). The test is described as follows: Inhibition of [3H]colchicine binding to bovine brain tubulin at 5 uM after 20 mins relative to control. The gist of the method: (§2)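 Reaction mixtures held 1 μM tubulin, 5 μM [³H]colchicine and test compound at 5 or 50 μM. Read-out was percent inhibition of colchicine binding.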

Test [3] deals with T1, Tubulin (Bos taurus). Kind of test: Inhibition of [3H]colchicine binding to bovine brain tubulin at 50 uM after 20 mins relative to control. The gist of the method:
as §2

Test [4] has as its system K562. Kind of test: Cytotoxicity against human K562 cells after 48 hrs by SRB assay. Type of test: functional, cell-based.
Test [5] has as its system K562. The test is described as follows: Cell cycle arrest in human K562 cells assessed as mitotic index at IC50 by Giemsa staining-based assay (reference value: 3%). It is filed as functional.
Test [6] deals with K562. The test is described as follows: Cell cycle arrest in human K562 cells assessed as mitotic index at 5 times IC50 by Giemsa staining-based assay (reference value: 3%). Type of test: functional.
Test [7] concerns K562. Kind of test: Cell cycle arrest in human K562 cells assessed as mitotic index at 10 times IC50 by Giemsa staining-based assay (reference value: 3%). It is filed as functional.
Test [8] deals with K562. Kind of test: Cytotoxicity against human K562 cells after 16 hrs by SRB assay. The note with it: K562, 16 h.

Consider `COc1nc2sc(C)cn2c1/C=C1/C(=O)Nc2ccc(O)cc21`, for which the concentration for 50% growth inhibition (GI50) with CNS carcinoma cell was 4.76 µM; in the test with Melanoma cell line, 4.88 µM; in the test with Leukemia cell it was 3.32 µM; in the test on NSCLC, 7.54 µM; in test [1], 4.79 µM; in the test with Ovarian carcinoma cell it was 12.8 µM. Also, the concentration for 50% growth inhibition (GI50) in the test on Renal cancer cell line worked out at 6.58 µM; with Prostatic carcinoma cell, 7.59 µM; with Breast carcinoma cell it was 4.57 µM. The TGI in the test with CNS carcinoma cell was 64 µM; in the test on Melanoma cell line, 38.6 µM; in the test on Leukemia cell it was 61.7 µM; in the test with NSCLC, 72 µM; in test [1] it was 78.2 µM; in the test on Ovarian carcinoma cell it was 63.5 µM. Further, the concentration for total growth inhibition (TGI) with Renal cancer cell line was found to be 79.4 µM; in the test on Prostatic carcinoma cell it was 96.2 µM; with Breast carcinoma cell, 66.2 µM. Further, the values for the CC50 (with Melanoma cell line; in test [1]) were 94 µM and 98.2 µM, respectively.
As for `COc1ccc2c(c1)/C(=C\c1c(OC)nc3sc(C)cn13)C(=O)N2`, the GI50 is 0.43 µM with CNS carcinoma cell; 3.46 µM in the test on Melanoma cell line; 0.43 µM in the test with Leukemia cell; 1.49 µM in the test with NSCLC; 0.32 µM in [1]; 1.32 µM in the test on Ovarian carcinoma cell. Besides, the GI50 is 0.65 µM in the test on Renal cancer cell line, 0.38 µM in the test on Prostatic carcinoma cell and 0.87 µM in the test with Breast carcinoma cell. The TGI was determined as 33.6 µM with CNS carcinoma cell; 67.7 µM in the test with Melanoma cell line; 58.6 µM in the test with NSCLC; 35.7 µM in test [1]; 42.6 µM in the test with Ovarian carcinoma cell; 61.8 µM in the test with Renal cancer cell line. The results for the TGI with Prostatic carcinoma cell and in the test on Breast carcinoma cell were 52.8 µM and 61.3 µM, respectively. For the same molecule, the CC50 with CNS carcinoma cell turned out to be 85.4 µM; in test [1], 79.2 µM. Besides, the LC50 in the test on NSCLC came to 88.9 µM. The molecule also came in with an LC50 (50% lethal concentration) in the test on Ovarian carcinoma cell of 87.6 µM.
As for `COc1nc2sc(C)cn2c1C=C1C(=O)N(C)c2ccccc21`, the GI50 in the test with CNS carcinoma cell turned out to be 9.82 µM; in the test on Melanoma cell line, 8.08 µM; in the test on Leukemia cell, 4.35 µM; in the test on NSCLC, 9.5 µM; in test [1], 4.05 µM; in the test with Ovarian carcinoma cell it was 10.5 µM. Also, the GI50 with Renal cancer cell line stood at 13.1 µM; in the test with Prostatic carcinoma cell, 12.6 µM; in the test on Breast carcinoma cell it was 4.82 µM. The TGI in the test on CNS carcinoma cell turned out to be 42.4 µM; with Melanoma cell line, 34.2 µM; with Leukemia cell it was 74.2 µM; in the test with NSCLC, 73.2 µM; in [1] it was 36.3 µM; in the test with Ovarian carcinoma cell, 67 µM. For the same molecule, the values for the TGI with Renal cancer cell line, in the test on Prostatic carcinoma cell and with Breast carcinoma cell were 70.5 µM, 66.7 µM and 58.2 µM, respectively. For the same molecule, the values for the CC50 (in the test on CNS carcinoma cell; in the test with Melanoma cell line; in test [1]) were 97.3 µM, 93.4 µM and 91.1 µM, respectively. The molecule further showed an LC50 in the test on NSCLC of 95.1 µM. The LC50 (50% lethal concentration) in the test with Ovarian carcinoma cell is 92.8 µM.
On to `COc1ccc2c(c1)/C(=C/c1c(-c3ccncc3)nc3sccn13)C(=O)N2C`, for which the GI50 in the test on CNS carcinoma cell worked out at 0.38 µM; in the test with Melanoma cell line, 5.97 µM; in the test on Leukemia cell, 0.35 µM; in the test on NSCLC, 0.55 µM; in test [1] it was 0.34 µM; with Ovarian carcinoma cell, 1.14 µM. The 50% growth inhibitory concentration (GI50) in the test with Renal cancer cell line is 0.5 µM; with Prostatic carcinoma cell, 0.39 µM; in the test with Breast carcinoma cell, 0.44 µM. For the same molecule, the TGI with CNS carcinoma cell came out at 63.1 µM; in the test with Melanoma cell line it was 85.3 µM; in the test with Leukemia cell, 81.8 µM; in the test with NSCLC, 82.4 µM; in test [1], 78.8 µM; in the test with Ovarian carcinoma cell, 62.4 µM. The TGI stood at 65.5 µM in the test with Renal cancer cell line, 68.8 µM with Prostatic carcinoma cell and 80.1 µM in the test with Breast carcinoma cell. Further, the LC50 in the test on Leukemia cell stood at 96.1 µM. The CC50 in [1] was determined as 93 µM. For the same molecule, the LC50 (50% lethal concentration) with Ovarian carcinoma cell came out at 93.2 µM.
Regarding `COc1nc2sc(C)cn2c1/C=C1/C(=O)Nc2ccccc21`, the GI50 came out at 1.97 µM in the test with CNS carcinoma cell; 16.2 µM with Melanoma cell line; 0.5 µM in the test with Leukemia cell; 5.68 µM in the test on NSCLC; 0.8 µM in [1]; 6.29 µM with Ovarian carcinoma cell. In addition, the GI50 in the test on Renal cancer cell line amounted to 3.53 µM; in the test with Prostatic carcinoma cell it was 2.09 µM; in the test with Breast carcinoma cell, 2.52 µM. For the same molecule, the TGI in the test on CNS carcinoma cell turned out to be 40.1 µM; in the test on Melanoma cell line, 74.8 µM; in the test on Leukemia cell it was 7.25 µM; in the test with NSCLC, 65.2 µM; in [1] it was 56.8 µM; in the test with Ovarian carcinoma cell, 55.6 µM. Also, the TGI in the test with Renal cancer cell line was 67.6 µM; in the test with Prostatic carcinoma cell, 45 µM; in the test on Breast carcinoma cell, 67.3 µM. The CC50 in the test on CNS carcinoma cell was determined as 87.9 µM; in the test with Melanoma cell line it was 94.9 µM; in test [1], 93.3 µM. Also, the LC50 turned out to be 93.7 µM in the test with Leukemia cell and 99 µM in the test on NSCLC. The LC50 (50% lethal concentration) in the test with Ovarian carcinoma cell is 96.3 µM. Besides, the IC50 at Tubulin is 3.4 µM; with K562 [8], 1 µM. For the same molecule, the inhibition at Tubulin (Bos taurus) [2] stood at 39%; at Tubulin (Bos taurus) [3] it was 81%. Further, the Activity result is “Dose-dependent effect” in the test on K562 [4], 42% in the test on K562 [5], 61% in the test with K562 [6] and 80% in the test with K562 [7].
Take `O=C1Nc2ccccc2C1=Cc1c(-c2ccncc2)nc2sccn12`: the concentration for 50% growth inhibition (GI50) in the test with CNS carcinoma cell came to 1.6 µM; in the test on Melanoma cell line, 3.27 µM; with Leukemia cell, 2.65 µM; in the test with NSCLC, 8.97 µM; in test [1], 0.68 µM; in the test on Ovarian carcinoma cell, 2.34 µM. The GI50 in the test on Renal cancer cell line was 14.9 µM; in the test with Prostatic carcinoma cell, 1.1 µM; with Breast carcinoma cell, 5.42 µM. Also, the TGI was 49.7 µM in the test on CNS carcinoma cell; 78.3 µM with Melanoma cell line; 92 µM in the test with Leukemia cell; 82.4 µM in the test with NSCLC; 63.4 µM in test [1]; 61.3 µM with Ovarian carcinoma cell. In addition, the TGI in the test on Renal cancer cell line came out at 73.2 µM; in the test on Breast carcinoma cell it was 67.3 µM. Also, the CC50 was determined as 95 µM with CNS carcinoma cell, 92.2 µM in the test with Melanoma cell line and 94.3 µM in [1]. For the same molecule, the values for the LC50 (50% lethal concentration) in the test with Ovarian carcinoma cell and in the test on Renal cancer cell line were 91.8 µM and 92.4 µM, respectively.
Consider `Cc1nc2sccn2c1-c1nc2sccn2c1C=C1C(=O)Nc2cc(Cl)ccc21`, for which the inhibition was 15% on Tubulin (Bos taurus) [2] and 28% on Tubulin (Bos taurus) [3].

The record behind these values is ChEMBL document CHEMBL4316599, “Synthesis, in vitro and in vivo biological evaluation of substituted 3-(5-imidazo[2,1-b]thiazolylmethylene)-2-indolinones as new potent anticancer agents” (Eur J Med Chem, 2019).
